Two molecules from ChEMBL document CHEMBL4257502, “Anti-cancer effect of a novel 2,3-didithiocarbamate-substituted naphthoquinone as a tumor metabolic suppressor in vitro and in vivo” (Medchemcomm, 2018) can be followed below.

The species entered for data set [1] is Homo sapiens. Kind of data set: Selectivity ratio of IC50 for recombinant human N-terminal His-tagged PKM1 expressed in Escherichia coli to IC50 for recombinant human N-terminal His-tagged PKM2 expressed in Escherichia coli.
Data set [2] is filed under the species Homo sapiens. The data set is described as follows: Selectivity ratio of IC50 for recombinant human N-terminal His-tagged PKL expressed in Escherichia coli to IC50 for recombinant human N-terminal His-tagged PKM2 expressed in Escherichia coli.
Data set [3] concerns HCT-116. Kind of data set: Cytotoxicity against human HCT116 cells after 48 hrs by MTS assay. It counts as functional, cell-based. An outline of the steps: (§1)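 Cells seeded at 5000–10 000 per well and treated 12 h later with a range of concentrations for 48 h. Viability read by MTS reduction. IC50 reported ± SD.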
In data set [4] the test system is MCF7. Kind of data set: Cytotoxicity against human MCF7 cells after 48 hrs by MTS assay. Format: functional, cell-based. An outline of the steps:
as §1

Data set [5] deals with MDA-MB-231. Kind of data set: Cytotoxicity against human MDA-MB-231 cells after 48 hrs by MTS assay. It counts as functional, cell-based. An outline of the steps: as §1
Data set [6] concerns HeLa. The data set is described as follows: Cytotoxicity against human HeLa cells after 48 hrs by MTS assay. Format: functional, cell-based. An outline of the steps:
as §1
Background: Formazan colour is commonly taken as a measure of viable cells.

Data set [7] has as its system NCI-H1299. The data set is described as follows: Cytotoxicity against human NCI-H1299 cells after 48 hrs by MTS assay. Format: functional, cell-based. Summed up: as §1
Data set [8] relates to B16. The data set is described as follows: Cytotoxicity against mouse B16 cells after 48 hrs by MTS assay. Format: functional, cell-based. An outline of the steps:
as §1

For data set [9], the system named is BEAS-2B. The data set is described as follows: Cytotoxicity against human BEAS2B cells after 48 hrs by MTS assay. It counts as cell-based. An outline of the steps: as §1
The test system of data set [10] is HCT-116. Kind of data set: Cytotoxicity against human HCT116 cells assessed as reduction in ATP production at 10 to 20 uM after 6 hrs by CellTiter-Glo luminescent assay. It counts as functional, cell-based. Summed up: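 HCT116 cells seeded at 5 × 10^5 per well in 6-well plates. Exposed 24 h later to 10 μM or 20 μM for 6 h. Cellular ATP read by CellTiter-Glo luminescence.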
(In ATP-based viability assays light output follows the ATP content of the culture.)

Data set [11] deals with T1, Pyruvate kinase PKM (Homo sapiens, UniProt P14618). Kind of data set: Inhibition of recombinant human N-terminal His-tagged PKM2 expressed in Escherichia coli preincubated for 25 mins in presence of PEP/FBP followed by ADP/NADH addition measured after 25 mins by PK-LDH assay.
Target sequence in this assay (P14618 whole entry): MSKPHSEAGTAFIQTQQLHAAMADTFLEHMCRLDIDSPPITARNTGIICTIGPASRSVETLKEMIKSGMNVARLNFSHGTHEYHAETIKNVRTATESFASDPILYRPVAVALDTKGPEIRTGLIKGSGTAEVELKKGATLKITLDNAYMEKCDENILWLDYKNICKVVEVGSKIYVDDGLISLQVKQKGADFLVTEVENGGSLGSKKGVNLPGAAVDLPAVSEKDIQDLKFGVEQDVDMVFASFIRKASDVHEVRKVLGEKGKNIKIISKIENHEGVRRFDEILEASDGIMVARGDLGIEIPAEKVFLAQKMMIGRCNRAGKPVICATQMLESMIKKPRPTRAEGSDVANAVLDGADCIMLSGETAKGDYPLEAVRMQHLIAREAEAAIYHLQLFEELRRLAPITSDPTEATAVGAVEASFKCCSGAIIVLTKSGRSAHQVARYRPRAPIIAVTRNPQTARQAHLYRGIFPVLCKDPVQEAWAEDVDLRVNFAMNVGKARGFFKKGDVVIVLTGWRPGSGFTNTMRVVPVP
Data set [12] deals with T1, Pyruvate kinase PKM. The data set is described as follows: Inhibition of recombinant human N-terminal His-tagged PKM1 expressed in Escherichia coli preincubated for 25 mins in presence of PEP/FBP followed by ADP/NADH addition measured after 25 mins by PK-LDH assay.
Target sequence in this assay (P14618 whole entry): as above
Data set [13] deals with T1, Pyruvate kinase PKM. The data set is described as follows: Inhibition of PKM2 in human HCT116 cells measured after 8 hrs by fluorescent PK-LDH assay. It counts as cell-based. An outline of the steps: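 HCT116 cells exposed to 2.5, 5, 10 or 20 μM for 8 h, then lysed in NP40 buffer. Lysate pyruvate kinase activity was measured immediately by fluorescent PK–LDH coupled assay.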
Target sequence in this assay (P14618 2-531 limits assumed): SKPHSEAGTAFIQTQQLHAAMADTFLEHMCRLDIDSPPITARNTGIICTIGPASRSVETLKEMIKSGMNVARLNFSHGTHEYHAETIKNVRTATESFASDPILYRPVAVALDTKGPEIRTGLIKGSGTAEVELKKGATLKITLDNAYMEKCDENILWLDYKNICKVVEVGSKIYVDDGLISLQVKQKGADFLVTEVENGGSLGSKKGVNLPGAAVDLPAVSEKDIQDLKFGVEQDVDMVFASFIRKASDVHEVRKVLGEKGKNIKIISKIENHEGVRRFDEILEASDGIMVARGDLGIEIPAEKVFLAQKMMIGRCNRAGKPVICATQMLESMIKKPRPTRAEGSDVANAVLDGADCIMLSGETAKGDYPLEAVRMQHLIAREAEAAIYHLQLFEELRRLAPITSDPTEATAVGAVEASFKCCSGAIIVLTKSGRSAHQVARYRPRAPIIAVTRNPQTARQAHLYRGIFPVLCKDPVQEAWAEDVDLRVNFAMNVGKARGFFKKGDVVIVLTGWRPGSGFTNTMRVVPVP

Data set [14] addresses T1, Pyruvate kinase PKM. The data set is described as follows: Inhibition of PKM2 in human HCT116 cells assessed as reduction in beta-catenin-induced CCND1 gene expression at 20 uM after 8 hrs by RT-qPCR analysis. Format: cell-based. An outline of the steps: (§2)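 HCT116 cells seeded at 5 × 10^5 per well and treated 24 h later with 20 μM for 8 h. RNA extracted with TRIzol and reverse-transcribed. GLUT1, LDH and CCND1 transcripts quantified by SYBR Green qPCR.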
Target sequence in this assay (P14618 2-531 limits assumed): as above

The target in data set [15] is T1, Pyruvate kinase PKM. The data set is described as follows: Inhibition of PKM2 in human HCT116 cells assessed as reduction in cMYC-induced GLUT1 gene expression at 20 uM after 8 hrs by RT-qPCR analysis. Format: cell-based. An outline of the steps: as §2
(In general: Real-time PCR tracks product formation cycle by cycle.)
Target sequence in this assay (P14618 2-531 limits assumed): as above

Data set [16] deals with T1, Pyruvate kinase PKM. The data set is described as follows: Inhibition of PKM2 in human HCT116 cells assessed as reduction in cMYC-induced LDH gene expression at 20 uM after 8 hrs by RT-qPCR analysis. Format: cell-based. Summed up: as §2
Target sequence in this assay (P14618 2-531 limits assumed): as above
Data set [17] has as its system B16. Kind of data set: Antitumor activity against mouse B16 cells implanted in ip dosed C57BL/6 mouse assessed as tumor growth inhibition administered every 2 days for 12 days. Format: functional, organism-based. Summed up: (§3)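 Female mice given 1 × 10^6 B16 cells subcutaneously in the armpit. Dosing began about 6 days later, once tumors appeared, with N = 7 per group. Compound or vehicle (5% v/v DMAC in olive oil) was given ip every two days at 25 or 50 mg kg–1. Tumor volume was measured every two days as V = L(S2)π/6. Tumors were weighed individually. T/C was taken as relative tumor volume growth rate.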

Data set [18] relates to B16. The data set is described as follows: Antitumor activity against mouse B16 cells implanted in C57BL/6 mouse assessed as reduction in tumor weight at 50 mg/kg, ip administered every 2 days for 12 days relative to control. Format: functional. The arrangement: scale not given: the % may be the effect or the level left. Summed up:
as §3

The subject of data set [19] is B16. The data set is described as follows: Antitumor activity against mouse B16 cells implanted in C57BL/6 mouse assessed as tumor weight at 25 mg/kg, ip administered every 2 days for 12 days relative to control. It counts as functional. An outline of the steps:
as §3

Data set [20] deals with B16. Kind of data set: Antitumor activity against mouse B16 cells implanted in C57BL/6 mouse assessed as tumor volume at 50 mg/kg, ip administered every 2 days for 12 days measured during compound dosing relative to control. Format: functional. Summed up:
as §3

Data set [21] concerns Mus musculus. The data set is described as follows: Toxicity in C57BL/6 mouse implanted with mouse B16 cells assessed as effect on body weight at 25 to 50 mg/kg, ip administered every 2 days for 12 days. Particulars: in vivo. Format: organism-based. An outline of the steps:
as §3

Data set [22] addresses Pyruvate kinase PKLR (Homo sapiens, UniProt P30613). Kind of data set: Inhibition of recombinant human N-terminal His-tagged PKL expressed in Escherichia coli preincubated for 25 mins in presence of PEP/FBP followed by ADP/NADH addition measured after 25 mins by PK-LDH assay.
The test system of data set [23] is spontaneous PTEN-deleted breast carcinoma (Mus musculus). The data set is described as follows: Antitumor activity against mouse spontaneous PTEN-deleted breast carcinoma assessed as reduction in tumor growth at 50 mg/kg, ip administered every 2 days for 36 days.
Data set [24] shares this test system. Kind of data set: Antitumor activity against mouse spontaneous PTEN-deleted breast carcinoma assessed as reduction in tumor weight at 50 mg/kg, ip administered every 2 days for 36 days relative to control. The arrangement: scale not given: the % may be the effect or the level left.

For orientation: IC50 means the concentration that gives 50% inhibition. The term T/C denotes the ratio of treated to control.

The source made the active and inactive calls. The rule behind the calls is not given here.

Chain of Pyruvate kinase PKLR (P30613 whole entry): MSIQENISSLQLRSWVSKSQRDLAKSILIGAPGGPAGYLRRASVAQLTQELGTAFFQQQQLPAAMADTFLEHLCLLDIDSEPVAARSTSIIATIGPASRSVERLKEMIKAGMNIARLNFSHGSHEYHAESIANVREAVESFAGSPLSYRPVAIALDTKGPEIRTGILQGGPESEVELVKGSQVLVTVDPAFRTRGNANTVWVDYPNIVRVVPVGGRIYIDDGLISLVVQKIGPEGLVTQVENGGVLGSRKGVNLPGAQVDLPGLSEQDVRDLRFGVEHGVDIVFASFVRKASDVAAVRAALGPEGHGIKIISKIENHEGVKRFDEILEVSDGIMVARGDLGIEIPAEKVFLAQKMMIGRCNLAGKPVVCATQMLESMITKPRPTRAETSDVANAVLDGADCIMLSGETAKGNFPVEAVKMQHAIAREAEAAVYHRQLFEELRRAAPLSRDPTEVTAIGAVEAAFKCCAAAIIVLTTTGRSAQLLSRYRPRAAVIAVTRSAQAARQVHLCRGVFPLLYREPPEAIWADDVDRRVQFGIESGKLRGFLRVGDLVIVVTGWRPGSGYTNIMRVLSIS

`CC(C)=CC[C@@H](O)C1=CC(=O)c2c(O)ccc(O)c2C1=O`: the Ratio IC50 in data set [1] is 1.5; in data set [2], 4.5.
As to `O=C1C(CSC(=S)N2CCCCC2)=C(CSC(=S)N2CCCCC2)C(=O)c2ccccc21`, the Activity result in [3], in data set [4], in data set [5], in data set [6], in data set [7] and in data set [8] was “Dose-dependent effect” throughout. Besides, the Activity in data set [18] is 30%; in data set [19] it was 12%; in [21] it was “Non-Toxic”; in [24], 20%. Also, the IC50 in data set [3] (HCT-116, 48 h) worked out at 77 nM; in data set [4] (MCF7, 48 h) it was 61 nM; in [5] (MDA-MB-231, 48 h), 135 nM; in [6] it was 124 nM; in [7] (NCI-H1299, 48 h), 109 nM; in data set [8] (B16, 48 h), 104 nM. In addition, the IC50 in data set [9] came to 32600 nM; in data set [11], 880 nM; in data set [12], 5070 nM; in data set [22], 2900 nM. For the same molecule, the result in data set [10] and in data set [23] was Active. In data set [13], the inhibition result is “Dose-dependent effect”. Besides, the Ratio IC50 in [1] stood at 5.8; in [2], 3.3. Moreover, the inhibition result in data set [14], in data set [15] and in data set [16] was “Active” each time. Further, in [17], the TGI result was “Dose-dependent effect”. Also, the T/C in data set [20] is 40%.
